Test results from ChEMBL document CHEMBL4334454, “Alkaloids Purified from Aristotelia chilensis Inhibit the Human α3β4 Nicotinic Acetylcholine Receptor with Higher Potencies Compared with the Human α4β2 and α7 Subtypes” (J Nat Prod, 2019).
Calls of active or inactive are those of the source. The calls are words filed in the database; no cut-off is given here.

Assays:
Format in all cases: cell-based
[1] = target: T1, Neuronal acetylcholine receptor; alpha4/beta2 (Homo sapiens, UniProt P17787+P43681); assay: Agonist activity at human AChR alpha4beta2 transfected in human HEK293 cells assessed as increase in calcium influx incubated for 1 hr by fluo-4 dye based assay
T1 sequence (P17787 whole entry): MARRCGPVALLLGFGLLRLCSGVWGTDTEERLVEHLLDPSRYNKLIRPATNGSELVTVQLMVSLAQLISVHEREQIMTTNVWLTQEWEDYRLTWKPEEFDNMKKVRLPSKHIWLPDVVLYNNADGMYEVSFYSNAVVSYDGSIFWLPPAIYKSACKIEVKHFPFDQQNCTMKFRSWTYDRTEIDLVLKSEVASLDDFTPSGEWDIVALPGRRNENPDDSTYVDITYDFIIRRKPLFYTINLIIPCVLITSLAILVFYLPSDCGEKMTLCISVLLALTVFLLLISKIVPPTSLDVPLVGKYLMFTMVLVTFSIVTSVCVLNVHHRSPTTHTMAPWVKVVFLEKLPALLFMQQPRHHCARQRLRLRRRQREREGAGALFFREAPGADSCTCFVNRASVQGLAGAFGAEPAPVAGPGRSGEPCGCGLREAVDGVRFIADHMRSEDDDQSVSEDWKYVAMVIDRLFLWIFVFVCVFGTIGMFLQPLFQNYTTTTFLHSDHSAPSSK
T1 sequence (P43681 whole entry): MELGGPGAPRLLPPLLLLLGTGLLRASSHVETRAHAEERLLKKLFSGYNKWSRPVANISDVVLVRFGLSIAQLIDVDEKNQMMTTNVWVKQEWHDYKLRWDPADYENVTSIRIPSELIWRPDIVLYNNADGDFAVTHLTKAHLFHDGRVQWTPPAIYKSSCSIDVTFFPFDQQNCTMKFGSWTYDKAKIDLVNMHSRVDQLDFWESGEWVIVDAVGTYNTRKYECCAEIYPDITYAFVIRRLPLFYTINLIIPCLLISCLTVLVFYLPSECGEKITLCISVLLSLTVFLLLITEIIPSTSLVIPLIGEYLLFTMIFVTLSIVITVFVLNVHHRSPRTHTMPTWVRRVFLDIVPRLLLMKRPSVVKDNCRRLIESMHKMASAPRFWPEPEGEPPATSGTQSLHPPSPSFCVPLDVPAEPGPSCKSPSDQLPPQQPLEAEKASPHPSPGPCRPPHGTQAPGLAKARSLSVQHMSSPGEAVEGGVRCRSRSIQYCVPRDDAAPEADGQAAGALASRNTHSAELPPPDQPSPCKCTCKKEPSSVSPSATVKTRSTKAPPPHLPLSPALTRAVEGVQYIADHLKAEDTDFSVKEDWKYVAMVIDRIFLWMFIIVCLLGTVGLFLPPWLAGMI

[2] = target: T2, Neuronal acetylcholine receptor subunit alpha-7 (Homo sapiens, UniProt P36544); assay: Agonist activity at human AChR alpha7 transfected in rat GH3 cells assessed as increase in calcium influx incubated for 1 hr by fluo-4 dye based assay
T2 sequence (P36544 whole entry): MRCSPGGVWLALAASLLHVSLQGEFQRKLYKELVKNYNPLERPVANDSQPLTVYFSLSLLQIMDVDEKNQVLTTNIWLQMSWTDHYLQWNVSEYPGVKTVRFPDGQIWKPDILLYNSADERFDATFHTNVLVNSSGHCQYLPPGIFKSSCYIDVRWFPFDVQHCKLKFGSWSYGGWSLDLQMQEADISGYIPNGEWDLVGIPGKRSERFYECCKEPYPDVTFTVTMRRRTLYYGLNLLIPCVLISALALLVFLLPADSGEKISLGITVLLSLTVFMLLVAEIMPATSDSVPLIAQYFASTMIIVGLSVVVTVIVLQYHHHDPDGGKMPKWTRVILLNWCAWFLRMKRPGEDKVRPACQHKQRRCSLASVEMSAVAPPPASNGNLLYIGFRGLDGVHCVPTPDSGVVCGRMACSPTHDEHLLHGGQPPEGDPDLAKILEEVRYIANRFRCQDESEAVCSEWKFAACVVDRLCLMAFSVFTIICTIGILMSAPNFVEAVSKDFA

[3] = target: T3, Neuronal acetylcholine receptor; alpha3/beta4 (Homo sapiens, UniProt P30926+P32297); assay: Antagonist activity at human AChR alpha3beta4 transfected in human HEK293 cells assessed as decrease in epibatidine-induced calcium influx incubated for 1 hr by fluo-4 dye based assay
T3 sequence (P30926 whole entry): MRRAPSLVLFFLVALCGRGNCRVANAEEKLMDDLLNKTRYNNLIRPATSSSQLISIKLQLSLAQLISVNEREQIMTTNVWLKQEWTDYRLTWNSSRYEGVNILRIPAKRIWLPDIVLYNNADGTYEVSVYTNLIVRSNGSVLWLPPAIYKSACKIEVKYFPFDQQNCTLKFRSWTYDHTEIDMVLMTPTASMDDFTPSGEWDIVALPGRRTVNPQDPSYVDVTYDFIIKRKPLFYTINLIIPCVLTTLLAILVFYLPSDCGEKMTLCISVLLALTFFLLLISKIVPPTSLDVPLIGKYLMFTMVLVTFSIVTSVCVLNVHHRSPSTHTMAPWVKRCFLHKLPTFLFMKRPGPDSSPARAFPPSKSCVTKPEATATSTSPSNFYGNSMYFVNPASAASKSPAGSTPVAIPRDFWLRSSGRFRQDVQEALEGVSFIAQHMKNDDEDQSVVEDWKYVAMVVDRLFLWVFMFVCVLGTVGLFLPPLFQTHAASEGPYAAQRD
T3 sequence (P32297 whole entry): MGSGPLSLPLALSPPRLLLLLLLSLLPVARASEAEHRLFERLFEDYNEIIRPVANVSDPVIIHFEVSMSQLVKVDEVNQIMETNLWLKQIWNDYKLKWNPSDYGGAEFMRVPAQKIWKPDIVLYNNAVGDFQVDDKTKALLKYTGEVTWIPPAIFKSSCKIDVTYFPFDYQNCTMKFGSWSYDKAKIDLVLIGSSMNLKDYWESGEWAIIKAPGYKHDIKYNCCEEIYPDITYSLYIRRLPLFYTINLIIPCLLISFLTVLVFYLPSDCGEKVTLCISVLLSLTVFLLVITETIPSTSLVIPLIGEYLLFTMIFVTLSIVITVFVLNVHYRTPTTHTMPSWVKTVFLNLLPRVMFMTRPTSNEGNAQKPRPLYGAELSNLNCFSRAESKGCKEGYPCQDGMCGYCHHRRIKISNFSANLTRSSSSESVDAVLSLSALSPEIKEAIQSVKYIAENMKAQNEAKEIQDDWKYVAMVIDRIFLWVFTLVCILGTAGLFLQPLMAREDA

[4] = target: T1, Neuronal acetylcholine receptor; alpha4/beta2; assay: Antagonist activity at human AChR alpha4beta2 transfected in human HEK293 cells assessed as decrease in epibatidine-induced calcium influx incubated for 1 hr by fluo-4 dye based assay
Method in brief: (§1)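 HEK293-hα3β4 or HEK293-hα4β2 cells were seeded 72 h ahead, kept in HBSS/1% FBS (pH 7.4) 16–24 h, and loaded with Fluo-4 plus 2.5 mM probenecid for 1 h at 37 °C. After washing, cells were pretreated 5 min with alkaloid at varied concentrations. 0.1 μM (±)-epibatidine was then added while fluorescence (488/510 nm) was recorded for 78 s. Responses were normalized to the maximal epibatidine response, mean ± SD (n = 3). IC50 and nH came from concentration–response curves.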

[5] = target: T2, Neuronal acetylcholine receptor subunit alpha-7; assay: Antagonist activity at human AChR alpha7 transfected in rat GH3 cells assessed as decrease in epibatidine-induced calcium influx incubated for 1 hr by fluo-4 dye based assay
Method in brief: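 GH3-hα7 cells were seeded 72 h ahead, kept in HBSS/1% FBS (pH 7.4) 16–24 h, and loaded with Fluo-4 plus 2.5 mM probenecid for 1 h at 37 °C. After washing, cells were pretreated 5 min with varied alkaloid concentrations. 1.0 μM (±)-epibatidine was then added while fluorescence (488/510 nm) was recorded for 78 s. Data were normalized to the maximal epibatidine response, mean ± SD (n = 3). IC50 and nH were fitted.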

[6] = species on record: Homo sapiens; assay: Selectivity index, ratio of IC50 for human AChR alpha4beta2 transfected in human HEK293 cells to IC50 for human AChR alpha3beta4 transfected in human HEK293 cells
[7] = species on record: Homo sapiens; assay: Selectivity index, ratio of IC50 for human AChR alpha7 transfected in rat GH3 cells to IC50 for human AChR alpha3beta4 transfected in human HEK293 cells
[8] = target: T1, Neuronal acetylcholine receptor; alpha4/beta2; assay: Antagonist activity at human AChR alpha4beta2 transfected in human HEK293 cells assessed as decrease in epibatidine-induced calcium influx at 10 to 100 uM incubated for 1 hr by fluo-4 dye based assay relative to control; method in brief: as §1
[9] = target: T2, Neuronal acetylcholine receptor subunit alpha-7; assay: Antagonist activity at human AChR alpha7 transfected in […] cells assessed as decrease in epibatidine-induced calcium influx at 10 to 100 uM incubated for 1 hr by fluo-4 dye based assay relative to control
[10] = target: T3, Neuronal acetylcholine receptor; alpha3/beta4; assay: Antagonist activity at human AChR alpha3beta4 transfected in human HEK293 cells assessed as decrease in epibatidine-induced calcium influx at 100 uM incubated for 1 hr by fluo-4 dye based assay relative to control; method in brief: as §1

CC1(C)N[C@@H]2Cc3c([nH]c4ccccc34)[C@]3(C)CC[C@H]1C[C@H]23
Activity [1]: inactive | Activity [2]: inactive | IC50 [3]: 0.4 µM | IC50 [4]: 3.4 µM | IC50 ([5]; read-out: IC50): 27 µM | Ratio IC50 [6]: 8.4 | Ratio IC50 [7]: 67.5 | inhibition [8]: 100% | inhibition [9]: 100%

Clc1ccc(C2C[C@@H]3CC[C@H]2N3)cn1 (mixture of isomers)
Activity [1]: Active | Activity [2]: Active

CC1=CC[C@@H]2C[C@H]1[C@@H](c1ccnc3ccccc13)NC2(C)C
Activity [1]: inactive | Activity [2]: inactive | IC50 [4]: 6.7 µM | IC50 ([5]; read-out: IC50): 45.3 µM

CC1(C)[C@@H]2C[C@@H]3[C@H]4C[C@@]5(Nc6ccccc6[C@@H]5N41)[C@]3(C)CC2=O
Activity [1]: inactive | Activity [2]: inactive | IC50 [3]: 167 µM | IC50 [4]: 145 µM | IC50 ([5]; gh3): Not Active | inhibition [10]: 40% | inhibition [8]: inactive | inhibition [9]: inactive
